Measured values as given in ChEMBL document CHEMBL4477159, “Anti-inflammatory Actions of (+)-3'α-Angeloxy-4'-keto-3',4'-dihydroseselin (Pd-Ib) against Dextran Sulfate Sodium-Induced Colitis in C57BL/6 Mice” (J Nat Prod, 2016).
Values belong to the compound of their own block, whether it stands above or below them. The source made the active and inactive calls. The rule behind the calls is not given here.

Key:
[1] = system: Mus musculus; assay: Antiinflammatory activity in DSS-induced C57BL/6 mouse acute colitis model assessed as increase of IL-4 level at 30 to 120 mg/kg administered by oral gavage from day 5 to day 12 measured on day 13 relative to DSS-treated control; assay type: functional, organism-based
Method in brief: (§1)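 Colon tissue from DSS-colitis mice dosed by gavage (day 13 harvest) homogenized in lysis buffer and spun at 16000g, 4 °C, 15 min. Cytokines in supernatant measured by multiplex bead immunoassay and reported as pg/mL. Protein determined by Bradford with BSA standard. n = 8, mean ± SD.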

[2] = system: Mus musculus; assay: Antiinflammatory activity in DSS-induced C57BL/6 mouse acute colitis model assessed as lowering of histological score at 30 to 120 mg/kg administered by oral gavage from day 5 to day 12 measured on day 13 by hematoxylin/eosin staining-based microscopic analysis; assay type: functional, organism-based
Method in brief: (§2)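 DSS colitis (2% w/v, 5 days) with daily gavage of saline, Pd-Ib (30–120 mg/kg) or SASP (300 mg/kg) through day 12; sacrifice day 13. Colons rinsed in ice-cold PBS, fixed overnight in 4% paraformaldehyde, paraffin-embedded. 5 μm sections H&E stained and graded on a 0–10 histological scale. n = 8, mean ± SD.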

[3] = system: Mus musculus; assay: Antiinflammatory activity in DSS-induced C57BL/6 mouse acute colitis model assessed as lowering of IL-17A level administered by oral gavage from day 5 to day 12 measured on day 13; assay type: functional, organism-based; method in brief: as §1
[4] = molecular target: Signal transducer and activator of transcription 3 (Mus musculus) (UniProt P42227); assay: Inhibition of LPS-induced STAT3 phosphorylation in mouse RAW264.7 cells at 20 ug/ml after 12 hrs by Western blot analysis; assay type: cell-based
Method in brief: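 RAW264.7 cells given LPS 1 μg/mL with or without Pd-Ib 20 μg/mL for 0–24 h, then harvested and lysed. p-STAT3 and β-actin detected by Western blot.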

[5] = system: Mus musculus; assay: Antiinflammatory activity in DSS-induced C57BL/6 mouse acute colitis model assessed as lowering of IFN-gamma level administered by oral gavage from day 5 to day 12 measured on day 13; assay type: functional, organism-based; method in brief: as §1
[6] = system: Mus musculus; assay: Antiinflammatory activity in DSS-induced C57BL/6 mouse acute colitis model assessed as lowering of IL-6 level administered by oral gavage from day 5 to day 12 measured on day 13; assay type: functional, organism-based; method in brief: as §1
[7] = system: RAW264.7; assay: Inhibition of LPS-induced IL-6 production in mouse RAW264.7 cells at 40 ug/ml after 24 hrs by ELISA; assay type: functional, cell-based
Method in brief: (§3)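 RAW264.7 cells incubated 24 h with Pd-Ib (0, 5, 10, 20, 40 μg/mL), with or without LPS 1 μg/mL. IL-6 in the culture supernatant quantified by ELISA.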

[8] = system: Mus musculus; assay: Antiinflammatory activity in DSS-induced C57BL/6 mouse acute colitis model assessed as protection against mucosal injury at 120 mg/kg administered by oral gavage from day 5 to day 12 measured on day 13 by hematoxylin/eosin staining-based microscopic analysis; assay type: functional, organism-based; method in brief: as §2
[9] = system: Mus musculus; assay: Antiinflammatory activity in DSS-induced C57BL/6 mouse acute colitis model assessed as lowering of NO production at 30 to 120 mg/kg administered by oral gavage from day 5 to day 12 measured on day 13 by Griess assay; assay type: functional, organism-based
Method in brief: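 On day 13 after DSS colitis and gavage dosing, frozen colon weighed and homogenized in 0.5% hexadecyltrimethylammonium bromide (100 mg tissue/mL). Spun at 16000g, 4 °C, 15 min. Supernatant nitrite measured with Griess reagent. n = 8, mean ± SD.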

[10] = system: Mus musculus; assay: Antiinflammatory activity in DSS-induced C57BL/6 mouse acute colitis model assessed as reduction in loss of body weight at 30 to 60 mg/kg administered by oral gavage after 9 days of induction; assay type: functional, organism-based
Method in brief: (§4)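 Colitis induced in C57BL/6 mice with 2.0% (w/v) DSS in drinking water for 5 days; controls got distilled water. Saline vehicle, Pd-Ib (30, 60 or 120 mg/kg/day) or SASP (300 mg/kg/day) given by gavage through day 12. Weight, stool consistency and bleeding monitored daily. DAI combines weight-loss, stool and bleeding scores. On day 13, colon measured from ileo-cecal junction to anal verge. n = 8, mean ± SD.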

[11] = system: RAW264.7; assay: Inhibition of LPS-induced ERK phosphorylation in mouse RAW264.7 cells at 5 to 40 ug/ml after 24 hrs by Western blot analysis; assay type: cell-based
Method in brief: (§5)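 RAW264.7 macrophages (DMEM, 10% FBS, 37 °C, 5% CO2) treated with LPS 1 μg/mL alone or with Pd-Ib 5, 10, 20 or 40 μg/mL for 24 h. Lysates in RIPA buffer, 10% SDS-PAGE, immunoblotted for phospho and total STAT3, JNK, ERK and p38; β-actin loading control.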

[12] = system: Mus musculus; assay: Antiinflammatory activity in DSS-induced C57BL/6 mouse acute colitis model assessed as lowering of MPO activity in colon homogenate at 30 to 120 mg/kg administered by oral gavage from day 5 to day 12 measured on day 13; assay type: functional, organism-based
Method in brief: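 Mice given DSS colitis and gavage treatment as above, sacrificed day 13. MPO activity in colon homogenate taken from the rate of optical density change; one unit gives an OD change of 1.0/min at 25 °C. Normalized to colon wet weight, expressed as units/mg tissue. n = 8.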

[13] = system: Mus musculus; assay: Downregulation of elevated p-p38 level in colon homogenate of DSS-induced C57BL/6 mouse acute colitis model administered by oral gavage from day 5 to day 12 measured on day 13 by Western blot analysis; assay type: functional, organism-based
Method in brief: (§6)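 Colonic tissue extracts from DSS-colitis mice gavaged through day 12 and sacrificed day 13. Lysed in RIPA buffer (pH 7.4) with phosphatase/protease inhibitors, run on 10% SDS-PAGE and immunoblotted for STAT3, p-STAT3, p38 and p-p38. Blots stripped and reprobed for β-actin as loading control.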

[14] = molecular target: MAP kinase p38 (Mus musculus) (UniProt P47811+O08911+Q9WUI1+Q9Z1B7); assay: Inhibition of LPS-induced p38 phosphorylation in mouse RAW264.7 cells at 5 to 40 ug/ml after 24 hrs by Western blot analysis; assay type: cell-based; method in brief: as §5
[15] = system: RAW264.7; assay: Inhibition of LPS-induced IL-6 production in mouse RAW264.7 cells at 5 to 20 ug/ml after 24 hrs by ELISA; assay type: functional, cell-based; method in brief: as §3
[16] = molecular target: Signal transducer and activator of transcription 3 (Mus musculus) (UniProt P42227); assay: Inhibition of LPS-induced STAT3 phosphorylation in mouse RAW264.7 cells at 40 ug/ml after 24 hrs by Western blot analysis; assay type: cell-based; method in brief: as §5
[17] = system: Mus musculus; assay: Antiinflammatory activity in DSS-induced C57BL/6 mouse acute colitis model assessed as reduction in loss of body weight at 120 mg/kg administered by oral gavage after 9 days of induction; assay type: functional, organism-based; method in brief: as §4
[18] = system: Mus musculus; assay: Antiinflammatory activity in DSS-induced C57BL/6 mouse acute colitis model assessed as attenuation of shortening of colon length at 60 to 120 mg/kg administered by oral gavage from day 5 to day 12 measured on day 13; assay type: functional, organism-based; method in brief: as §4
[19] = system: Mus musculus; assay: Antiinflammatory activity in DSS-induced C57BL/6 mouse acute colitis model assessed as lowering of TNF-alpha level administered by oral gavage from day 5 to day 12 measured on day 13; assay type: functional, organism-based; method in brief: as §1
[20] = system: Mus musculus; assay: Antiinflammatory activity in DSS-induced C57BL/6 mouse acute colitis model assessed as lowering of disease activity index at 120 mg/kg administered by oral gavage from day 5 to day 12 measured on day 13 relative to DSS-treated control; assay type: functional, organism-based; method in brief: as §4
[21] = system: Mus musculus; assay: Antiinflammatory activity in DSS-induced C57BL/6 mouse acute colitis model assessed as increase of IL-10 level at 30 to 120 mg/kg administered by oral gavage from day 5 to day 12 measured on day 13 relative to DSS-treated control; assay type: functional, organism-based
[22] = system: Mus musculus; assay: Downregulation of elevated p-STAT3 level in colon homogenate of DSS-induced C57BL/6 mouse acute colitis model administered by oral gavage from day 5 to day 12 measured on day 13 by Western blot analysis; assay type: functional, organism-based; method in brief: as §6
[23] = system: RAW264.7; assay: Inhibition of LPS-induced JNK phosphorylation in mouse RAW264.7 cells at 5 to 40 ug/ml after 24 hrs by Western blot analysis; assay type: cell-based; method in brief: as §5
[24] = system: Mus musculus; assay: Antiinflammatory activity in DSS-induced C57BL/6 mouse acute colitis model assessed as lowering of IL-6 level at 300 mg/kg administered by oral gavage from day 5 to day 12 measured on day 13; assay type: functional, organism-based; method in brief: as §1
[25] = system: Mus musculus; assay: Antiinflammatory activity in DSS-induced C57BL/6 mouse acute colitis model assessed as lowering of IL-17A level at 300 mg/kg administered by oral gavage from day 5 to day 12 measured on day 13; assay type: functional, organism-based; method in brief: as §1
[26] = system: Mus musculus; assay: Antiinflammatory activity in DSS-induced C57BL/6 mouse acute colitis model assessed as lowering of disease activity index at 300 mg/kg administered by oral gavage from day 5 to day 12 measured on day 13 relative to DSS-treated control; assay type: functional, organism-based; method in brief: as §4
[27] = system: Mus musculus; assay: Antiinflammatory activity in DSS-induced C57BL/6 mouse acute colitis model assessed as protection against mucosal injury at 300 mg/kg administered by oral gavage from day 5 to day 12 measured on day 13 by hematoxylin/eosin staining-based microscopic analysis; assay type: functional, organism-based; method in brief: as §2

Sequence of Signal transducer and activator of transcription 3 (Mus musculus) (P42227 whole entry): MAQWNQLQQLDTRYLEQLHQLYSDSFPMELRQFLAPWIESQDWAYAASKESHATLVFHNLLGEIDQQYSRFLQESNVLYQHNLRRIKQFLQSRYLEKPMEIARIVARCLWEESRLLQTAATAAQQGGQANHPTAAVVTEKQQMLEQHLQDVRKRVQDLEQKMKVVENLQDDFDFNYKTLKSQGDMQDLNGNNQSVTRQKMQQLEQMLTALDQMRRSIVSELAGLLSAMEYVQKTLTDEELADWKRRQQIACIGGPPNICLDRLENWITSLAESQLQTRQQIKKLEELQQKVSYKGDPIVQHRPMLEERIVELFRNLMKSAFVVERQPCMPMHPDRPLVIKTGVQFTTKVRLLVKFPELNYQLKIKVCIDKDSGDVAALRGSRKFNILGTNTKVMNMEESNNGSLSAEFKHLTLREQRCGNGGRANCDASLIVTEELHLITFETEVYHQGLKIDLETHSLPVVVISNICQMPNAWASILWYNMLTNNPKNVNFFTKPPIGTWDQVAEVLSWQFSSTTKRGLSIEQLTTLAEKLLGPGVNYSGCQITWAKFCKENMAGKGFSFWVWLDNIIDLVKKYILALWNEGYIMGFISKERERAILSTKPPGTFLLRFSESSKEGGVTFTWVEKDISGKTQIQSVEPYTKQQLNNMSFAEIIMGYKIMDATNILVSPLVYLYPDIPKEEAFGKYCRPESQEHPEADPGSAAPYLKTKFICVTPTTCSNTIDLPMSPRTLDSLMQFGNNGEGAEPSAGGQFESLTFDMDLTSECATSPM

inhibition [4]: Active
inhibition [14]: Active
inhibition [16]: Active
Compound: C/C=C(/C)C(=O)O[C@H]1C(=O)c2c(ccc3ccc(=O)oc23)OC1(C)C
Activity [1]: Active
Activity [2]: Active
Activity [3]: Dose-dependent effect
Activity [5]: Dose-dependent effect
Activity [6]: Dose-dependent effect
inhibition [7]: inactive
Activity [8]: Active
Activity [9]: Active
Activity [10]: inactive
inhibition [11]: inactive
Activity [12]: Active
Activity [13]: Dose-dependent effect
inhibition [15]: Active
Activity [17]: Active
Activity [18]: Active
Activity [19]: Dose-dependent effect
Activity [20]: Active
Activity [21]: inactive
Activity [22]: Dose-dependent effect
inhibition [23]: Active

Compound: O=C(O)c1cc(/N=N/c2ccc(S(=O)(=O)Nc3ccccn3)cc2)ccc1O
Activity [24]: Active
Activity [25]: Active
Activity [26]: Active
Activity [27]: Active
